SMARCA2 activ – SMARCA2 (BRM) function activators, primary screen, cell-based, luminescence, high throughput. MG213 cells, MMTV-luciferase reporter, dexamethasone, overnight. activation, % at 9.1 µM. 370,000 tested, 1% active. AID 652017, 2013; in the data active = activation above about 7.8%;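 also: 0% = vehicle wells and 100% = reference activator wells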
MC4R antag cAMP – MC4R antagonists of cAMP signaling, primary screen, cell-based, TR-FRET, antagonist arm of biased-ligand search | Melanocortin receptor 4 (Homo sapiens), P32245 | MC4R-expressing cells, MTII-stimulated cAMP, LANCE TR-FRET | inhibition, % at 6.5 µM | 360,000 tested, 0.48% active | AID 540295, 2011;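 active = inhibition above its plate's cutoff, the mean of tested wells on that plate plus 3 SD, cut at about 29% in these data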;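 also: 0% = Melanotan II alone and 100% = Melanotan II plus saturating MCL0020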
Target sequence (P32245 whole entry, looked up): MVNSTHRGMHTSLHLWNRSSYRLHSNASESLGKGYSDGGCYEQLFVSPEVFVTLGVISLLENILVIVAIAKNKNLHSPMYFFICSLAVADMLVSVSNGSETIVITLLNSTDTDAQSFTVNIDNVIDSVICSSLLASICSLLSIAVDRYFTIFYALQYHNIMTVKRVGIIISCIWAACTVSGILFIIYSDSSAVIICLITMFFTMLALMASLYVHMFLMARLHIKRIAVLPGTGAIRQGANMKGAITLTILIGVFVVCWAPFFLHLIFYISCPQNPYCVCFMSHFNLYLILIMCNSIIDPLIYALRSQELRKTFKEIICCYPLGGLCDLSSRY
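System: U2OS cells stably expressing human melanocortin 4 receptor (MC4R). Reagent: Melanotan II challenge after compound preincubation. Doses: 6.5 µM. Times: 30-min compound, 1-h challenge, 1-h detection, room temperature. Measured by: TR-FRET with Eu-cAMP and labeled anti-cAMP, 671 nm. Replicates: singlicate.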
CFTR F508del cor – F508del CFTR correction, initial screen, CFBE line, single point; CFBE cells, YFP halide quenching; stimulated with forskolin plus potentiator P3; % fluorescence drop versus neutral controls; activity (quench increase), % at 7.58 µM; 350,000 tested, 0.36% active; AID 720511, 2013;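 active = mean added fluorescence quench of at least 8% versus neutral control, with both replicates also reaching 8%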;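 also: cells transiently co-express mutant CFTR-F508del with the halide-sensitive YFP; corrector assay measuring rescue of mutant channel to the surface after 24 h compound exposure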
MC4R ag barr – MC4R agonists recruiting beta-arrestin, primary screen, cell-based, luminescence, agonist arm of biased-ligand search; Melanocortin receptor 4 (Homo sapiens), P32245; U2OS MC4R beta-arrestin complementation; percent of melanotan II response, DMSO zero; activation, % at 8.9 µM; 360,000 tested, 0.98% active; AID 540308, 2011;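 active = activation above a per-plate cutoff, the mean activation of sample wells on that plate plus 3 SD, cut at about 8% in these data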
SMARCA2 act conf – SMARCA2 (BRM) function activators, confirmation, cell-based, luminescence, triplicate; shares compounds with SMARCA2 activ; MG213 cells, MMTV-luciferase with dexamethasone, overnight; MG213 cells expressing E1A, Rb sequestered; DMSO wells 0%, reference activator 100%; activation, % at 9.1 µM; 3,500 tested, 30% active;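 active = activation above its plate's cutoff, the mean activation of tested wells plus 3 SD, cut at about 7.9% in these data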
VP16 Luc act – GAL4-VP16 luciferase reporter activation, counter-screen for SMARCA2 (BRM) activator project, cell-based, pG5luc, luminescence, high throughput; shares compounds with SMARCA2 activ; HEK293 GAL4-VP16 pG5luc reporter; scaled: DMSO wells 0%, SAHA wells 100%; activation, % at 9.1 µM; 3,500 tested, 41% active;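 active = activation above the solvent-only control well mean plus 3 SD, averaged across control plates, cut at about 5.2% in these data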
Starred values were filed as active, the others as inactive; . = not tested or not shown. The list is not random: actives were taken first. Their share in the collection is about 2.1%.

SMILES	SMARCA2 activ	MC4R antag cAMP	CFTR F508del cor	MC4R ag barr	SMARCA2 act conf	VP16 Luc act
COc1ccc(-c2cc3c(nn2)-c2ccccc2C3=O)cc1	11*	1	4	-2	8.7*	5.2*
CCn1nc(C)cc1C(=O)N1CCc2c([nH]c3ccccc23)C1c1cc(F)ccc1F (configuration not stated)	9.0*	-9	-4	1	4	6.3*
Cc1ccccc1OCC(=O)Nc1ccc2oc(=O)ccc2c1	2	0	1	-2	.	.
CCN1CCN(Cc2ccc(NC(=O)c3cc(NC(=O)c4cncc(-c5cccs5)c4)cc(OC)c3)cc2C(F)(F)F)CC1	11*	6	-4	-1	5	1
O=C(/C=C/c1ccccc1)NC(=S)Nc1ccc2c3c(cccc13)CC2	-5	1	.	-2	.	.
COc1ccc(N2CCN(c3nc(Nc4ccc(C)c(F)c4)nc(N4CCCC4)n3)CC2)cc1	-3	15	-2	-1	.	.
CCOCCCNc1nc(C(F)(F)F)nc2c1nnn2Cc1ccccc1Cl	-4	3	2	-1	.	.
CO[C@H]1CN(C)C(=O)c2ccc(NC(=O)c3cnccn3)cc2OC[C@@H](C)N(CC2CC2)C[C@H]1C	.	.	-1	.	.	.
COc1ccc(N(C(=O)c2cnccn2)C(C(=O)NC2CCCCC2)c2ccc(Cl)cc2)cc1 (configuration not stated)	-3	2	.	1	.	.
CC1(C)C(=O)Nc2ccccc2N1C(=O)Cn1ncc(Cl)c(Cl)c1=O	19*	16	-2	-3	23*	0
CN(C)C(=O)C[C@@H]1CC[C@H]2[C@@H](COc3ccc(NC(=O)C4CC4)cc3C(=O)N2C)O1	.	.	1	.	.	.
Cc1nc(Nc2ccncc2)c2oc3ccccc3c2n1	10*	-4	-1	-2	20*	1
CSCCNC(=O)c1ccc(OC2CCN(CCc3ccccc3)CC2)cc1	8.0*	-7	1	-2	-1	0
CCN(CC)CCn1c(NCc2nc3ccccc3n2Cc2ccccc2)nc2ccccc21	9.0*	8	.	-3	4	5.5*
COc1cc(Cl)ccc1OCc1cc(C(=O)N2CCCCCCC2)no1	-2	1	-1	-1	.	.
COc1ccc(C2=NN(C(=O)CN3CCCCC3)C(c3ccc(C)cc3)C2)cc1 (configuration not stated)	-2	6	0	-3	.	.
CCC(=O)N1CC2(C1)[C@@H](c1ccccc1)[C@@H](CO)N2C(=O)c1cccnc1	.	.	-4	.	.	.
O=C(CNC(=O)c1cccs1)c1ccc(Cl)cc1	8.8*	5	-1	0	10*	12*
O=C(c1cc2ccccc2oc1=O)N1CCOCC1	8.0*	1	-6	1	15*	4
COc1ccc(CN(C)C[C@H]2Oc3ccc(NC(=O)Nc4c(C)noc4C)cc3CC(=O)N([C@@H](C)CO)C[C@@H]2C)cc1	.	.	2	.	.	.
COc1ccc(Cl)cc1NC(=O)CSc1nnc(C)c(=O)n1N	8.3*	4	0	-5	6	0
O=[N+]([O-])c1ccc(NN=Cc2cccc3ccccc23)nc1	1	-2	-1	2	.	.
CC(C)NC(=O)N(C)C[C@H]1Oc2ncc(C#CC3(O)CCCC3)cc2C(=O)N([C@@H](C)CO)C[C@@H]1C	.	.	1	.	.	.
C/C(=N\OC(=O)Nc1ccccc1)c1ccc(C)cc1	6	0	-1	1	.	.
COc1ccccc1C(=O)Nc1ccc2c(c1)nc1n2CCSC1	8.9*	-5	.	1	15*	5.6*
SMILES	SMARCA2 activ	MC4R antag cAMP	CFTR F508del cor	MC4R ag barr	SMARCA2 act conf	VP16 Luc act
O=c1[nH]c(CN2CCN(S(=O)(=O)c3ccccc3C(F)(F)F)CC2)nc2sc3c(c12)CCCC3	12*	14	.	1	-2	0
CN1CCN(C(=O)C[C@@H]2C[C@@H]3c4cc(NC(=O)CC5CC5)ccc4O[C@@H]3[C@@H](CO)O2)CC1	.	.	-1	.	.	.
CC(=O)Nc1cc(-c2cccc(C)c2)cn2c(-c3ccc(S(C)(=O)=O)cc3)cnc12	2	12	-2	2	.	.
CCCC#Cc1ccc2c(c1)O[C@@H](CN(C)CC1CCCC1)[C@H](C)CN([C@H](C)CO)S2(=O)=O	.	.	0	.	.	.
CCCc1nc(SCC(=O)c2ccc(F)cc2)c2ccccc2n1	8.3*	8	-2	1	2	1
COc1ccc(S(=O)(=O)Nc2ccc3c(c2)C(=O)N([C@@H](C)CO)C[C@H](C)[C@@H](CN(C)C(=O)Cc2ccccc2)OCCCC[C@H](C)O3)cc1	.	.	1	.	.	.
O=C(CSC1=Nc2ccccc2C2=NC(Cc3c[nH]c4ccccc34)C(=O)N12)NC1CCCCC1 (configuration not stated)	8.6*	-3	.	0	1	0
Cc1cc(NC(=O)c2ccco2)ccc1NC(=O)c1ccco1	9.7*	-2	-1	1	-1	1
Cc1ccnc(N(C(=O)c2cccs2)C(=O)c2cccs2)c1	11*	2	.	-1	8.3*	6.8*
C[C@H](CO)N1C[C@H](C)[C@@H](CN(C)C(=O)Nc2ccc(C(F)(F)F)cc2)Oc2ncc(C#C[C@@H](C)O)cc2C1=O	.	.	-1	.	.	.
Cc1cccc(-c2ccc([C@H]3[C@@H](CO)N4C(=O)CN(C(=O)c5ccc6c(c5)OCO6)C[C@@H]34)cc2)c1	.	.	-1	.	.	.
CC1CCCN(CCCNC(=O)c2cc3c(Cl)nc4ccccc4c3s2)C1 (configuration not stated)	15*	-4	4	-2	26*	2
C[C@H](CO)N1C[C@H](C)[C@H](CN(C)C(=O)c2ccncc2)Oc2ncc(C3=CCCCC3)cc2C1=O	.	.	1	.	.	.
Cc1ccc(NC(=O)N2CCCCCC2)c(C)c1	9.6*	10	1	-1	6	0
Cc1ccc(CN2CCN(c3ccccn3)CC2)s1	9.6*	-2	.	-1	3	0
COc1ccc(C(C)=O)cc1CS(=O)(=O)CC(=O)NCCc1c[nH]c2ccccc12	9.0*	19	12*	-1	4	1
O=C(NCCC1=CCCCC1)C1CCCN(S(=O)(=O)c2cccc3cccnc23)C1 (configuration not stated)	10*	24	4	-1	-5	-1
CCCn1nnc(NC(=O)c2ccc(Cl)cc2Cl)n1	14*	-7	.	-1	1	7.8*
C[C@@H]1CN([C@H](C)CO)C(=O)c2cc(NS(=O)(=O)c3ccc(Cl)cc3)ccc2O[C@H]1CN(C)C(=O)Nc1cccc2ccccc12	.	.	-2	.	.	.
